Results: publication PMC4126877 (Molecular cancer therapeutics, 2014)
“And” between values parts separate entries of the source, which are not always exact repeats. Equal values may be shown once. Read-outs that look alike come from different tables or passages of the source.

Assays:
recombinant TDP1 = recombinant TDP1 (Homo sapiens, UniProt Q9NUW8); experiment: Recombinant TDP1 gel-based assay; type: biochemical
In short: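 Gel-based cleavage assay: 1 nM 5′-[32P]-labeled single-stranded oligonucleotide with a 3′-phosphotyrosine (N14Y) incubated with 10 pM recombinant TDP1, ± inhibitor, 15 min, room temperature. Parallel reactions in HTS buffer: 1X PBS pH 7.4, 80 mM KCl, 0.01% Tween-20. Gels dried, PhosphorImager-scanned, quantified by densitometry.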

[1] = biological target: endogenous human TDP1 from whole cell extracts (DT40 hTDP1) (Homo sapiens, UniProt Q9NUW8); experiment: Whole cell extract; type: biochemical
recombinant human TDP2 = biological target: T1, recombinant human TDP2 (Homo sapiens, UniProt O95551); experiment: Recombinant TDP2 counter-screening assay; type: biochemical; conditions: for activity against TDP2 (in words): tested up to 111 µM
T1 sequence (O95551 1-362): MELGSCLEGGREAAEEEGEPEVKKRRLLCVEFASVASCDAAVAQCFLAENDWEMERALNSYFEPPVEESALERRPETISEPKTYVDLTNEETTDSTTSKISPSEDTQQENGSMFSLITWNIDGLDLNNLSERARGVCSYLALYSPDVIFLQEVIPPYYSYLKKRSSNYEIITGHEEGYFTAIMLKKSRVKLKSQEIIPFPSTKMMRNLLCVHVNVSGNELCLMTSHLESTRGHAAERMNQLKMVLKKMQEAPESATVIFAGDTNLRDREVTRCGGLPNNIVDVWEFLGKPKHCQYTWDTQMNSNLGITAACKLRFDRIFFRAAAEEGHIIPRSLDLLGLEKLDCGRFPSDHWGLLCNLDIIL
In short: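 Counter-screen: 1 nM α32P-cordycepin-3′-labeled 18-mer single-stranded oligonucleotide incubated with 25 pM recombinant human TDP2, ± inhibitor, 15 min, room temperature. Reactions terminated and processed as the TDP1 gel assays: gel run, PhosphorImager exposure, densitometry.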

DT40 hTDP1 cells = type: cell-based; conditions: 72 h
Chk2 = conditions: cited from earlier work
[2] = read-out: IC50 TDP1 REC, recombinant TDP1, WCE buffer

Sequence of recombinant TDP1 (Q9NUW8 whole entry): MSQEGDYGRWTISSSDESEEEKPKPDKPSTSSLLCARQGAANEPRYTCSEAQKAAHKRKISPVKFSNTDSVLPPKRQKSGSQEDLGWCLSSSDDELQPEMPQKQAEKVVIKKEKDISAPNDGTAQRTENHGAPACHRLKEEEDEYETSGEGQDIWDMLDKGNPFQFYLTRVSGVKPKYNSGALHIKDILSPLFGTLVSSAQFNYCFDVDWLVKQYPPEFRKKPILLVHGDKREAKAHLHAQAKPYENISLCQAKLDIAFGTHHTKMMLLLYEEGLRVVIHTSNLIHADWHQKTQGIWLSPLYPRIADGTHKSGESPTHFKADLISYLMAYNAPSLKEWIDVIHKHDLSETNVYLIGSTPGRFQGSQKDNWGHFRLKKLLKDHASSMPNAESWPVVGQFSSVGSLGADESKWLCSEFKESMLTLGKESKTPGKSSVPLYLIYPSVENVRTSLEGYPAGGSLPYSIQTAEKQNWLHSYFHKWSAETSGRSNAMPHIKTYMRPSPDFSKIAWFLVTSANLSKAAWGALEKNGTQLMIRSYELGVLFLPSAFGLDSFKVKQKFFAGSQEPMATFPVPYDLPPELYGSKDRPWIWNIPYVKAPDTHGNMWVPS
Sequence of endogenous human TDP1 from whole cell extracts (DT40 hTDP1) (Q9NUW8 whole entry): as above

Structure (SMILES)	inhibition of REC-TDP1 (in words) (recombinant TDP1)	IC50 (recombinant TDP1; [2])	activity against TDP2 (in words) (recombinant human TDP2)	cytotoxicity (DT40 hTDP1 cells)	synergistic effect in combination with CPT (DT40 hTDP1 cells)	further results
Cc1ccc(Nc2nn3c(=O)c4ccccc4nc3s2)cc1C [NCGC00183674]	inhibited REC-TDP1 at low micromolar concentrations	12.1 ± 1.7 µM	only marginal activity against TDP2 at 111 µM	did not exhibit any cytotoxicity	no synergistic effect	IC50 ([1]; read-out: IC50 TDP1 WCE, WCE buffer): 51 µM and 59 µM; selectivity for TDP1 versus TDP2 (recombinant human TDP2): higher selectivity for TDP1; IC50 (recombinant human TDP2; read-out: IC50 TDP2 REC, recombinant TDP2): > 111 µM
O=C(O)c1ccc(-c2ccc(C=C3NC(=O)N(Cc4ccccc4F)C3=O)o2)cc1 [JLT048, 4-(5-[{[1-(2-fluorobenzyl)-2,5-dioxo-4-imidazolidinylidene]methyl]}-2furyl)benzoic acid]	inhibited REC-TDP1 at low micromolar concentrations		also inhibited TDP2, albeit with higher IC50 values	did not exhibit any cytotoxicity	no synergistic effect	IC50 (recombinant TDP1): 7.7 ± 1.8 µM; IC50 ([1]; IC50 TDP1 WCE, WCE buffer): 115 µM and 148 µM; IC50 (recombinant human TDP2): 32 ± 10 µM
O=c1c2ccccc2nc2sc(Nc3ccc4c(c3)CCC4)nn12 [NCGC00183964]		81 µM				reduction in potency, WCE buffer vs HTS buffer (recombinant TDP1; REC-TDP1): 25 fold
CN[C@@H]1C[C@H]2O[C@@](C)([C@@H]1OC)n1c3ccccc3c3c4c(c5c6ccccc6n2c5c31)C(=O)N[C@H]4O [7-hydroxystaurosporine (UCN-01), 7-hydroxystaurosporine]						inhibition of Chk2 purified from cell extract by immunoprecipitation (Chk2): found to inhibit; inhibition of recombinant Chk2 enzyme (Chk2): ineffective
